Data on three compounds can be found in article PMC5900333 (ACS Medicinal Chemistry Letters, 2018).

Data set [1] concerns the target rabbit fast skeletal muscle myofibrils (Oryctolagus cuniculus, UniProt P02586+P02641+P02643). As to the kind of experiment: Fast skeletal myofibril ATPase assay. In kind it is biochemical. Particulars: 14 vs 13; 25 vs bromo 14. A digest of the protocol:
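Rabbit fast skeletal muscle myofibrils; the read-out is the rate of ATP hydrolysis. The assay runs at a calcium level of 25% of that giving a maximal response in control preparations. AC40 is the test compound concentration that raises myofibril ATPase activity by 40%. Experiments were run in duplicate, and the fold potency change is taken from the AC40 values.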

The nature of another data set: Rat pharmacokinetics. Particulars: both, Sprague-Dawley, in vivo, iv.
The nature of data set [2]: In vivo clearance across nonclinical species vs hepatic blood flow.
In the next data set the test system is tibialis anterior. Particulars: healthy humans, nerve stimulation; cited from earlier work.
Data set [3] in a line: Microsomal turnover, human. In kind it is in vitro ADME.
The next data set deals with B6SJL-SOD1^G93A mouse. The settings on record: B6SJL-SOD1G93A mice, single dose; cited from earlier work.
Another data set can be described thus: Mouse pharmacokinetics. The settings on record: in vivo, iv, 1 mg/kg.
Data set [4] concerns PT-EAMG (passive transfer experimental autoimmune myasthenia gravis) rat model. Particulars: rats treated with anti-nAchRα antibody; cited from earlier work.
The nature of another data set: Microsomal turnover, rat. In kind it is in vitro ADME.
In data set [5] the test system is extensor digitorum longus (EDL) muscle. Briefly: In situ EDL muscle force. In kind it is in vivo. The settings on record: rat, systemic infusion, submaximal stimulation rates.
The test system of the next data set is patients with ALS. Particulars: Phase 3, patients with ALS; ref VITALITY-ALS, NCT02496767; cited from earlier work.
For data set [6] the following is noted: ALS patients taking both 25 and Riluzole; cited from earlier work.
In another data set the target is T1, CYP1A2 (Homo sapiens, UniProt P05177).
T1 sequence (P05177 1-516): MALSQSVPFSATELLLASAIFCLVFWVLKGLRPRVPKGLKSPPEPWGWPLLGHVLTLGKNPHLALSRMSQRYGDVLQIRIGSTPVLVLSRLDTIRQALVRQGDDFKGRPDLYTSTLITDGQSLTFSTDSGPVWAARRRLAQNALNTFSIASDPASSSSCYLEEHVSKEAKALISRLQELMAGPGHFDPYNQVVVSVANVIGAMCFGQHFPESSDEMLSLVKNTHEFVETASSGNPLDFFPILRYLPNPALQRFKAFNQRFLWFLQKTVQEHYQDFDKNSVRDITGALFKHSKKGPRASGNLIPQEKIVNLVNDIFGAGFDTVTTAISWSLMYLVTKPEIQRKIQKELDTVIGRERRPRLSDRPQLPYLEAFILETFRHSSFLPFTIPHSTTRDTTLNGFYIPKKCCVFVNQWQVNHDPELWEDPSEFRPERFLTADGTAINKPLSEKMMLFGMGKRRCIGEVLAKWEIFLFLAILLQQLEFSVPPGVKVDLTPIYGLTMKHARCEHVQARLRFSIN
As to the kind of experiment: Cytochrome P450 inhibition and time-dependent inhibition. In kind it is in vitro ADME. Particulars: liver microsomes, probe phenacetin. A general note: Liver microsomes are vesicles of endoplasmic reticulum, rich in cytochrome P450 enzymes.

rabbit fast skeletal muscle myofibrils, sequence (P02586 2-160 limits assumed): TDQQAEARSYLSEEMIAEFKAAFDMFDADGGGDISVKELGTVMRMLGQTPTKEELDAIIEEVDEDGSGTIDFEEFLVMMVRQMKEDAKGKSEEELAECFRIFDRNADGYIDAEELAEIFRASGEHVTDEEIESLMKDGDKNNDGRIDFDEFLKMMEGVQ
rabbit fast skeletal muscle myofibrils, sequence (P02643 2-182 limits assumed): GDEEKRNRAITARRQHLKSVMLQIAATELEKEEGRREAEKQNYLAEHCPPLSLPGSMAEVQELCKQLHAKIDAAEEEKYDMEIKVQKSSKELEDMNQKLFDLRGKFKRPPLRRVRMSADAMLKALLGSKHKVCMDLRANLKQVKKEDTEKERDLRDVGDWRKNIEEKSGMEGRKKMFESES
rabbit fast skeletal muscle myofibrils, sequence (P02641 2-279 limits assumed): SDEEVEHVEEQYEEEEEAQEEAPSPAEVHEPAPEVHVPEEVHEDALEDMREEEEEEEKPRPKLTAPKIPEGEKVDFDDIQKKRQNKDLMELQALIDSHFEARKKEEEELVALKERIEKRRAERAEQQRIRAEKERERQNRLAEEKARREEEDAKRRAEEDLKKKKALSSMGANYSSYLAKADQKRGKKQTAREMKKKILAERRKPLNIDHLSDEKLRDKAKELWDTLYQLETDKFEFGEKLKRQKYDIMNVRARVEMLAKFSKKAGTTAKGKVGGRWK

For `CCC(CC)n1c(=O)[nH]c2ncc(Br)nc21` [Compound 14], the “fold improvement in biochemical potency over comparator” value in data set [1] is 3 fold. Besides, in “Rat pharmacokinetics” (1 mg/kg), the clearance was 19 mL/min/kg.
Consider `CCC(CC)n1c(=O)[nH]c2ncc(Cl)nc21` [Compound 21], for which the clearance in “Rat pharmacokinetics” (1 mg/kg) is 7.7 mL/min/kg.
`C#Cc1cnc2nc(O)n(C(CC)CC)c2n1` [Compound 25, tirasemtiv]: the “in vivo clearance as share of hepatic blood flow” value in data set [2] was “less than 15 % of hepatic blood flow”. In addition, the “force produced by the tibialis anterior” value with tibialis anterior is “increased force produced by the tibialis anterior in a dose-, concentration-, and frequency-dependent manner”. The “Re (h), ratio of extraction in microsomes” value in data set [3] was <0.21. The “muscle function and performance in ALS mouse model” value with B6SJL-SOD1^G93A mouse was “significantly increased submaximal isometric force, forelimb grip strength, grid hang time, and rotarod performance”. Further, the values for the clearance in “Mouse pharmacokinetics”, in the data set “Rat pharmacokinetics” and in the data set “Rat pharmacokinetics” (1 mg/kg) were 13.9 mL/min/kg, 2.6 mL/min/kg and 2.6 mL/min/kg, respectively. Moreover, the “fold improvement in biochemical potency over comparator” value in data set [1] is recorded as 3 fold. In addition, in [4], the grip strength result was “increased grip strength”. Besides, the “Re (r), ratio of extraction in microsomes” value in “Microsomal turnover, rat” worked out at 0.26. The “in situ EDL muscle force” value in [5] was “rapid, dose-dependent increases in muscle force at submaximal stimulation rates”; in data set [5] (listed as tirasemtiv) it was “concentration-dependent improvement in muscle force production in situ”. The “primary end point: change from baseline in slow vital capacity (SVC) at 24 weeks” value in the data set with patients with ALS is recorded as “did not meet its primary end point”. Further, in data set [6], the “drug-drug interaction: change of Riluzole concentrations” value is listed as “approximate doubling of Riluzole concentrations”. Further, on CYP1A2, the IC50 shift at 30 min is > 3.

The clearance is the rate of elimination divided by the concentration. Low readings indicate inefficient removal, high ones efficient removal.
